An excerpt weighted towards active compounds, which were near 1.2% of everything screened.
procasp3 activ: activators of human procaspase-3 D3A mutant, primary screen, biochemical, absorbance, PC-3 D3A mutant, single concentration. activation, % at 8.5 µM. recombinant procaspase-3 D3A, Ac-DEVD-pNA absorbance 405 nm. Caspase-3 (Homo sapiens), P42574. AID 463141, 2010. hit rate 0.11% among 330,000;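 active means activation above the mean of all tested compounds plus 3 SD, cut at about 21% in these data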;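 further: 0% = DMSO alone and 100% = DMSO wells spiked with extra 5 µM PC-3 D3A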
Target sequence (P42574 whole entry D9A/D28A/D175A): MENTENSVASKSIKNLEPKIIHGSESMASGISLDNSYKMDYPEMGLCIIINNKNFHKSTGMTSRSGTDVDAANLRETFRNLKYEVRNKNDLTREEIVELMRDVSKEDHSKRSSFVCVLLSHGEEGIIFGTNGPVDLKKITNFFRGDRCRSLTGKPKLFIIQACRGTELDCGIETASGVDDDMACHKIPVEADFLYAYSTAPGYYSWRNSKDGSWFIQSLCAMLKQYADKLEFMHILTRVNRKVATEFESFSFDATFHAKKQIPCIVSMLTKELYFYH
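Assay system: Autoprocessing-dead procaspase-3 D3A mutant enzyme; also added: Ac-DEVD-pNA; doses: one concentration, 8.5 µM nominal, 0.8% DMSO; times: 1 h compound preincubation, 2 h substrate hydrolysis at 25 °C; technique: 405 nm absorbance of p-nitroaniline, reads at 0 and 120 min; measure: % activation between DMSO and enzyme-spiked controls; repeats: single replicate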
p-CIP stab down: p/CIP-EGFP fusion destabilizers, primary screen, fluorescence, F442A cells. Q05BA5. 16 h. decrease of EGFP signal, % at 10 µM. hit rate 0.01% among 290,000;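 active means EGFP signal decrease of at least 30% at 10 µM or well 3 SD below plate mean, unless failing retest; inactive means the rest, including hits failing retest or dose response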
Rce1 inh: yeast Rce1p protease inhibitors, primary screen, biochemical, fluorescence, cell-free homogeneous; CAAX prenyl protease 2 (Saccharomyces cerevisiae (strain ATCC 204508 / S288c)), Q03530; yeast membranes, quenched prenylated peptide cleavage fluorescence; calls only; hit rate 0.27% among 290,000;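 active means fall in fluorescence gain of 50% or more versus controls, with final raw signal at or below 3038400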;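 further: plate controls were neutral control wells for no effect and wells lacking membranes for full effect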
Target sequence (Q03530 whole entry, looked up): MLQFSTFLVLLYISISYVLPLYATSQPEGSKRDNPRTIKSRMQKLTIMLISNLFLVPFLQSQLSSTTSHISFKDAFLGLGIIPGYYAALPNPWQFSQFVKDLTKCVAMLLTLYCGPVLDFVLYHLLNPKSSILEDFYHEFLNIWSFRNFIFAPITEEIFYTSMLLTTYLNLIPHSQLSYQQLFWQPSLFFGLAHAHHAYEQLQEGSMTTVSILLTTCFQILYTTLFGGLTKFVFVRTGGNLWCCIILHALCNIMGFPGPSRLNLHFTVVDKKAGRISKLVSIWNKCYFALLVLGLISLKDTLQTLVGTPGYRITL
procasp7 counter: procaspase-7 activators, primary screen, counter-screen for procaspase-3 activator project, biochemical, absorbance, HTS, human. activation, % at 8.5 µM. recombinant procaspase-7, Ac-DEVD-pNA absorbance 405 nm; D23A/D198A/D206A triple mutant, cannot self-cleave; scale: DMSO 0, 5 µM enzyme 100. Caspase-7 (Homo sapiens), P55210. hit rate 0.093% among 330,000;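 active means percent activation above the screen-wide mean plus 3 SD, cut at about 25% in these data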
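Assay system: Uncleavable procaspase-7 mutant enzyme; Input: 2 µM procaspase-7 mutant as dispensed; Also added: DEVD-pNA substrate; Medium: Zinc-free HEPES pH 7.4 with 300 mM NaCl, 0.01% Triton X-100; Timing: 1 h compound preincubation, 2 h substrate cleavage, 25 °C; Measured by: Epi-absorbance of released pNA at 405 nm, two timepoints.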
GAA850 FXN act: FXN promoter activators, primary screen, cell-based, luciferase luminescence, HEK293 lucGAA850; HEK293 lucGAA850 FXN promoter luciferase reporter, 24 h; percent of 10 µM SAHA response; activation, % at 6 µM; hit rate 0.56% among 360,000; AID 540364, 2011;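 active means activation above the average of all compounds screened plus 3 SD, cutoff fixed separately per campaign, cut at about 7.5% in these data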;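 further: 0% = DMSO wells and 100% = 10 µM SAHA wells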
Lipid droplet: inhibitors of hepatocyte lipid droplet formation, primary screen, imaging, high-throughput imaging, BODIPY stain. hit rate 0.4% among 240,000. AML12 mouse hepatocytes, oleate lipid droplets. inhibition, % at 6.5 µM;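 active means lipid droplet intensity inhibited by at least 50%, with more than 500 cells counted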
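Assay system: AML12 mouse liver cells | Compound: 6.5 µM single-point dosing | Schedule: Overnight exposure | Technique: Fluorescence imaging, 20x objective, two fields per well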
GAA30 counter: GAA30 FXN promoter activators, confirmation, counter-screen for GAA850 frataxin promoter activator project, cell-based, luminescence, HEK293, lucGAA30, triplicate | AID 588350, 2011 | hit rate 66% among 1,900 | activation, % at 6 µM | shares compounds with GAA850 FXN act | HEK293 lucGAA30 FXN promoter luciferase, 24 h; DMSO = 0%, 5 µM ipriflavone = 100%;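 active means mean activation above the mean of solvent-only control wells plus 3 SD, cut at about 22% in these data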;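 further: counterscreen of GAA850 promoter hits where activity marks nonselective or luminescence artifacts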
FXN GAA850 conf: FXN GAA850 promoter activators in reporter cells, confirmation, cell-based, luminescence, HEK293 lucGAA850, triplicate; shares compounds with GAA850 FXN act; HEK293 lucGAA850 FXN promoter luciferase reporter, 24 h; 100% = activation by SAHA; activation, % at 6 µM; hit rate 86% among 1,900; AID 588351, 2011;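 active means mean activation above a set limit taken from the primary screen, cut at about 8% in these data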;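 further: 0% = DMSO wells and 100% = 10 µM SAHA wells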
An asterisk follows results filed as active; i = inactive; ? = inconclusive; / = no result given.

SMILES | procasp3 activ | p-CIP stab down | Rce1 inh | procasp7 counter | GAA850 FXN act | Lipid droplet | GAA30 counter | FXN GAA850 conf
CNc1oc(-c2cccs2)nc1C#N | -2 | -1 | i | 8 | 2 | / | / | /
COCCCNc1nc2c(-c3ccc(C)cc3)nnn2c2ccccc12 | -9 | 6 | i | 4 | 7.7* | 7 | 92* | 39*
COc1cc(OC)cc(C(=O)Oc2ccc(/C=N/Nc3nc4ccccc4s3)cc2OC)c1 | 6 | 0 | i | 1 | 8.0* | -2 | 116* | 36*
O=C(c1cnc2n(c1=O)CCS2)N1CCN(c2ccccc2Cl)CC1 | / | -13 | / | / | / | 0 | / | /
CCCN1C(=O)/C(=C/c2cc(C)n(C)c2C)SC1=Nc1ccc(OC)cc1 | -8 | -44 | i | -13 | 15* | / | 20 | 12*
Fc1ccc(-c2cnn3c(-c4ccncc4)ccnc23)cc1 | 0 | -4 | i | 5 | 8.6* | -10 | 96* | 30*
Cc1ccc(Nc2nc(N)c([N+](=O)[O-])c(NCc3ccco3)n2)cc1C | -2 | 0 | i | -6 | 7.8* | 4 | 92* | 44*
COc1ccc(C(=O)c2sc(Nc3ccccc3F)nc2N)cc1 | -4 | 12 | i | -11 | 8.1* | / | 81* | 43*
CCNc1cc2n(c(=O)n1)CCc1cc(OC)c(OC)cc1-2 | 15 | -1 | i | 9 | 9.9* | / | 6 | 5
CCc1ccc(C(C)(O)C(CN2CCOCC2)c2ccccc2)cc1 (centres undefined) | 1 | -16 | i | 5 | 0 | 2 | / | /
Cc1ccc2nc(-c3ccc(NS(=O)(=O)c4ccc(F)c(F)c4)cc3)sc2c1 | -4 | -13 | i | 16 | 10* | -19 | 108* | 35*
C=CCOc1ccccc1C1C2=C(CC(C)(C)CC2=O)Nc2c1c(=O)n(C)c(=O)n2C (centres undefined) | -3 | -10 | i | -1 | 2 | / | / | /
CC(Nc1cc(N2CCNCC2)ccc1[N+](=O)[O-])c1ccccc1 (centres undefined) | -5 | -20 | i | 1 | 8.5* | 8 | 12 | 7
Cc1ccccc1C(=O)NC1CCN(CC(=O)Nc2ccc(Br)cc2)CC1 | -8 | -1 | / | 2 | 0 | / | / | /
CC(=O)Oc1ccc(Cn2c(C)c(C(=O)NC3CC3)sc2=O)cc1 | / | / | / | / | 2 | / | / | /
COc1cccc(CN2CC(C(=O)NCCc3cn4cccnc4n3)CCC2=O)c1 (centres undefined) | / | / | / | / | 1 | / | / | /
CCCCN1C(=O)/C(=C/C=C2/CC(C)(C)CN2C)SC1=S | -13 | -180 | i | -17 | 8.6* | -6 | 95* | 33*
CN=c1scc(-c2ccc(F)cc2)n1/N=C/c1ccc(O)c(O)c1 | / | 11 | / | / | 9.3* | -16 | 34* | 14*
CCC(CC)C(=O)N(C)c1c(C)nc2c(OCc3ccc(C#N)cc3)cccn12 | / | / | / | / | -1 | / | / | /
CC(C)Cn1cnc2c(SCc3ccccc3F)nc(N)nc21 | / | / | / | / | 8.9* | / | 95* | 35*
Cc1ccc(NC(=O)c2c(Cl)nc3ccccn23)cc1 | 1 | 5 | i | -7 | 10* | -25 | 116* | 37*
CCOC(=O)c1cc2c(=O)n3ccccc3nc2n(CCCOC)c1=NC(=O)C(C)(C)C | -7 | -22 | ? | -3 | 4 | / | / | /
Nc1c(C=C2C=CC(=O)C=C2)c(=O)nc2snc(SCc3ccccc3)n12 | -6 | -8 | i | -14 | 7.7* | -3 | 59* | 15*
CC1(Oc2ccc(-n3ccnc3)cc2)CCN(Cc2cccn2-c2nccs2)C1 (centres undefined) | / | / | / | / | 0 | / | / | /
Cc1cc(-c2n[nH]c(=S)n2/N=C/C(Cl)=C/c2ccccc2)n[nH]1 | 1 | -6 | i | -5 | 7 | -20 | / | /
SMILES | procasp3 activ | p-CIP stab down | Rce1 inh | procasp7 counter | GAA850 FXN act | Lipid droplet | GAA30 counter | FXN GAA850 conf
C=CCn1c(SCC(N)=O)nc2scc(-c3ccc(C)o3)c2c1=O | -14 | -2 | i | -1 | 8.2* | -5 | 128* | 43*
Cc1cc(F)cc(-c2cc(C(=O)NCc3ccccn3)[nH]n2)c1 | / | / | / | / | -2 | / | / | /
O=C(NN1C(=O)C2C3C=CC(C4CC34)C2C1=O)c1ccc(Cl)c(Cl)c1 (centres undefined) | 0 | -4 | i | 6 | 0 | 0 | / | /
CCS(=O)(=O)N1Cc2ccccc2CC1C(=O)NCC12CC3CC(CC(C3)C1)C2 (centres undefined) | 6 | -3 | i | 3 | 7.7* | -5 | 13 | 8.3*
CCOc1ccc(NS(=O)(=O)c2ccc(C(=O)N(C)CCc3ccc(OC)c(OC)c3)cc2)cc1 | 6 | 0 | i | 0 | 9.7* | 0 | 27* | 15*
COc1cccc(CNC(=O)C(=O)NCC2OCCCN2S(=O)(=O)c2cc(C)ccc2C)c1 (centres undefined) | -1 | 0 | i | 4 | -1 | 8 | / | /
CC1OC2CC(=O)OC2C2=C1C(=O)c1c(O)cccc1C2=O (centres undefined) | / | / | / | / | -17 | / | / | /
COCCNC(=O)C(c1ccc(C)cc1)N(C(=O)CCC(=O)Nc1ccccn1)C1CCCCC1 (centres undefined) | 1 | 1 | i | -4 | -1 | 0 | / | /
CC(=O)c1ccc2oc3ccccc3c(=O)c2c1 | -1 | -5 | i | -15 | 8.6* | 2 | 87* | 33*
COC(=O)C(NC(=O)c1ccc(F)cc1)(Nc1ncc(S(=O)(=O)c2ccc([N+](=O)[O-])cc2)s1)C(F)(F)F (centres undefined) | 4 | -12 | i | 11 | 9.8* | / | 21 | 14*
COc1cc(/C=N/Nc2nc3ccccc3s2)ccc1OC(=O)c1ccccc1F | -5 | -15 | i | 6 | 9.3* | 0 | 118* | 41*
COC(=O)c1ccc(CSc2nc3c(c(=O)[nH]2)CCC3)cc1 | / | / | / | / | 1 | / | / | /
